Measured values gathered from unrelated publications.
Compare with care: the assays were run in different laboratories.
Cell line: 786-0
Effect on: cell growth or viability

| Structure (SMILES) | method | concentration | time | endpoint | result |
| --- | --- | --- | --- | --- | --- |
| CC1=CC(=O)C(C(C)C)=CC1=O | CCK-8 | – | 48 h | IC50 | 43 µM |
| CC(=O)O[C@H]1C(=O)[C@@]2(C)[C@H]([C@H](OC(=O)c3ccccc3)[C@]3(O)C[C@H](OC(=O)[C@H](O)[C@@H](NC(=O)c4ccccc4)c4ccccc4)C(C)=C1C3(C)C)[C@]1(OC(C)=O)CO[C@@H]1C[C@@H]2O | – | – | 110 h | IC50 | 0.005 µM |
| CCCc1c(Sc2ccc(C(=O)N[C@@H](CCC(=O)O)C(=O)O)cc2)[nH]c2nc(N)nc(N)c12 | – | – | – | GI50 | ≤ 0.01 µM |
| COc1cc(-c2ccc(-c3ccc(C(=N)N)nc3)s2)cc(OC)c1OC | – | – | – | GI50 | 2.12 µM |
| COc1cccc(Oc2ccccc2NC(=O)CNC(=O)c2cccc3ccccc23)c1 | SRB | – | 48 h | GI50 | 0.49 µM |
| COc1ccc(C(=O)/C=C/c2cc3c(cc2Br)OCO3)cc1S(N)(=O)=O | SRB | 10 µM | – | inhibition | 140% |
| CC(C)c1c(Sc2ccc(C(=O)N[C@@H](CCC(=O)O)C(=O)O)cc2)[nH]c2nc(N)nc(N)c12 | – | – | – | GI50 | 5.58 µM |
| S=C([S][Au-][P+](CCCCCC[P+]([Au-][S]C(=S)n1cccn1)(c1ccccc1)c1ccccc1)(c1ccccc1)c1ccccc1)n1cccn1 | – | – | – | GI50 | 9.8 µM |
| COc1ccc(-c2ccc(-c3ccc(C(=N)N)nc3)s2)cc1Cl | – | – | – | GI50 | 2 µM |
| COc1ccc(C(=O)/C=C/c2ccccc2Br)cc1S(N)(=O)=O | SRB | – | 48 h | GI50 | 1.8 µM |
| Cc1cc(C)n(C(=S)[S][Au][PH](CCCCCC[PH]([Au][S]C(=S)n2nc(C)cc2C)(c2ccccc2)c2ccccc2)(c2ccccc2)c2ccccc2)n1 | – | – | – | GI50 | 3.1 µM |
